Data taken from ChEMBL document CHEMBL1147785, “Novel peptidomimetic cysteine protease inhibitors as potential antimalarial agents” (J Med Chem, 2006).
Active and inactive are the calls of the source. The rule behind the calls is not given here. Residues, ends and D or L forms follow the SMILES beside them. *: point of attachment. Cbz = O=C(OCc1ccccc1)*

Columns and labels:
[1] = target: T1, Caspase-6 (Homo sapiens) (UniProt P55212); test: Inhibition of human recombinant caspase6 upto 50 uM
T1 sequence (whole entry): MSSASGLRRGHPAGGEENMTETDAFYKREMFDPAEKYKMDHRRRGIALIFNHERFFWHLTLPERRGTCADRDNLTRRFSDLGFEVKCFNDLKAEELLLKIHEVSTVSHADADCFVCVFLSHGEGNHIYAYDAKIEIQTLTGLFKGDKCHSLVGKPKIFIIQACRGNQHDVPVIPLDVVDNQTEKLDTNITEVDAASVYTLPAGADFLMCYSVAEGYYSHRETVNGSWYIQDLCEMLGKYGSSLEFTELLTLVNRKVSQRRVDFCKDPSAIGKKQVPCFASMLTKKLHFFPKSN

[2] = target: T2, Falcipain 2 (Plasmodium falciparum, UniProt Q9N6S8); test: Inhibition of Plasmodium falciparum recombinant FP2A fused with maltose binding protein
T2 sequence (Q9N6S8 whole entry): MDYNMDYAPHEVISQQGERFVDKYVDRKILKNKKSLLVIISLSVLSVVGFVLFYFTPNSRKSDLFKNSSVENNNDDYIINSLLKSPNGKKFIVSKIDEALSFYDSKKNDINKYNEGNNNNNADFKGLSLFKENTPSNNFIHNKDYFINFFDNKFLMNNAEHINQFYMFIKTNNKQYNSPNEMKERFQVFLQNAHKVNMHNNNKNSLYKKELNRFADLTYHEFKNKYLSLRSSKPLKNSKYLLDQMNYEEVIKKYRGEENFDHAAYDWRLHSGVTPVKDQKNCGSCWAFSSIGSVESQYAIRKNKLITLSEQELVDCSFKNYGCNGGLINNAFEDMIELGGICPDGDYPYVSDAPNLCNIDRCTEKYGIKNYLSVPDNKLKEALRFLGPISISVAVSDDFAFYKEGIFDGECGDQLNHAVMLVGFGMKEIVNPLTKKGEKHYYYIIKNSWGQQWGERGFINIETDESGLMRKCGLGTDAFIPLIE
Outline: (§1)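 Recombinant enzyme expressed in E. coli as a maltose binding protein fusion. Fluorescence assay using the fluorogenic substrate Z-Leu-Arg-AMC, with inhibitor at various concentrations. Hydrolysis rate was compared with DMSO-only negative controls and with positive controls containing a standard papain-family cysteine protease aldehyde inhibitor. Results are given as IC50.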

[3] = target: T3, Falcipain 2B (Plasmodium falciparum, UniProt Q3HTL5); test: Inhibition of Plasmodium falciparum recombinant FP2B fused with maltose binding protein; outline: as §1
T3 sequence (Q3HTL5 whole entry): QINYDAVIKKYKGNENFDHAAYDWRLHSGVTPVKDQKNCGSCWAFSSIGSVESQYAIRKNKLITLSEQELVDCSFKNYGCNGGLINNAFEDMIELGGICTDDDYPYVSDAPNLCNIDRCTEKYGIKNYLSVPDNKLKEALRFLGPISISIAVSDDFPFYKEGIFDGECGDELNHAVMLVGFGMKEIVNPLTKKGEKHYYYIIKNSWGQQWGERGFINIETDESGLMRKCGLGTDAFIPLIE

[4] = target: T4, Caspase-1 (Homo sapiens) (UniProt P29466); test: Inhibition of human recombinant caspase1 upto 50 uM
T4 sequence (whole entry): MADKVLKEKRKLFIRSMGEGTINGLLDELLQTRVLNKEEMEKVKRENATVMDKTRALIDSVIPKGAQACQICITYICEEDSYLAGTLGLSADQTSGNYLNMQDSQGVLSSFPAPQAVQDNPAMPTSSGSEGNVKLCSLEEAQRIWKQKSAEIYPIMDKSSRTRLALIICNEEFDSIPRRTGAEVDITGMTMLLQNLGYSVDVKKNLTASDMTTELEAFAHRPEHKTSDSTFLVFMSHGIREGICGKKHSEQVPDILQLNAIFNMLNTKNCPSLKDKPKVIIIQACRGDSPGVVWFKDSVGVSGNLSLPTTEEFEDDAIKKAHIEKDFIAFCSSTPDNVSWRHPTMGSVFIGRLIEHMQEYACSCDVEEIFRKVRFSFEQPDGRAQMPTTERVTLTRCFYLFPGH

[5] = target: T5, Caspase-3 (Homo sapiens) (UniProt P42574); test: Inhibition of human recombinant caspase3 upto 50 uM
T5 sequence (whole entry): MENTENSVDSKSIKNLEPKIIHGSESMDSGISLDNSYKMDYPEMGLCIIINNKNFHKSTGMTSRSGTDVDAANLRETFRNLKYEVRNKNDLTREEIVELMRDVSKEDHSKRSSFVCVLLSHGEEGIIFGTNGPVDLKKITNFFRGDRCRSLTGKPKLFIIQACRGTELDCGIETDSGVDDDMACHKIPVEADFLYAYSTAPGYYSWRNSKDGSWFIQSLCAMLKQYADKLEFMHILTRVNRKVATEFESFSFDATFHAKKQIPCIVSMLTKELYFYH

[6] = target: T6, Caspase-7 (Homo sapiens) (UniProt P55210); test: Inhibition of human recombinant caspase7 upto 50 uM
T6 sequence (whole entry): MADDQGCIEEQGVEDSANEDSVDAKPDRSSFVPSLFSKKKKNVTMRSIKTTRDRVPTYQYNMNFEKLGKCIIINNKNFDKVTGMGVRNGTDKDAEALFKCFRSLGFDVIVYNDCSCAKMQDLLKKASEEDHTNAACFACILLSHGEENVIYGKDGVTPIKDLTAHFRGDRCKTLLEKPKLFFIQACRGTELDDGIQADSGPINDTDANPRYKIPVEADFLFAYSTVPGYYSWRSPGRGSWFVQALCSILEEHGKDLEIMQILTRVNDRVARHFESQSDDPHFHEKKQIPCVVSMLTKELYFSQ

[7] = target: T7, Caspase-9 (Homo sapiens) (UniProt P55211); test: Inhibition of human recombinant caspase9 upto 50 uM
T7 sequence (whole entry): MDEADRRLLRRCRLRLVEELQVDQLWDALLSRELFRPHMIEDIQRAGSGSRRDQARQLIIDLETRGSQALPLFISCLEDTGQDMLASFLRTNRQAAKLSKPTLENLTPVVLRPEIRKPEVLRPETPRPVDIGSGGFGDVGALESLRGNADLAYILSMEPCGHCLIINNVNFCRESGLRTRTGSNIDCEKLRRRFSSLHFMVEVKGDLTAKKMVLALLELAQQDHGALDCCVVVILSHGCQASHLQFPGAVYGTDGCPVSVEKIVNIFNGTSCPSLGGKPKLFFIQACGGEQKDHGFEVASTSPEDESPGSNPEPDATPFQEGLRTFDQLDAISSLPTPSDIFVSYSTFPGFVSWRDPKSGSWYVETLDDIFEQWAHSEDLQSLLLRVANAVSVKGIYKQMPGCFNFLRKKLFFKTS

| SMILES | Activity [1] | IC50 [2] | IC50 [3] | Activity [4] | Activity [5] | Activity [6] | Activity [7] |
| --- | --- | --- | --- | --- | --- | --- | --- |
| O=C(CN1C(=O)[C@@H](COC(=O)Nc2ccc(F)cc2)N=C(c2ccccc2)c2ccccc21)N[C@H]1CC(=O)OC1O (some centres not stated) | inactive | 16.3 µM | 12 µM | inactive | inactive | inactive | inactive |
| O=C(CN1C(=O)[C@@H](COC(=O)Nc2cccc3ccccc23)N=C(c2ccccc2)c2ccccc21)N[C@H]1CC(=O)OC1O (some centres not stated) | inactive | 11.2 µM | 17.9 µM | inactive | inactive | inactive | inactive |
| CC(C)[C@H](NC(=O)OCc1ccccc1)C(=O)N[C@H](C=O)Cc1ccccc1 (Cbz-Val-Phe-aldehyde) | inactive | 5 µM | 5 µM | inactive | inactive | inactive | inactive |
| O=C(CN1C(=O)[C@@H](COC(=O)Nc2c(F)cc(F)cc2Br)N=C(c2ccccc2)c2ccccc21)N[C@H]1CC(=O)OC1O (some centres not stated) | inactive | 19.2 µM | 21.4 µM | inactive | inactive | inactive | inactive |
| O=C(CN1C(=O)[C@H](COC(=O)Nc2ccc(Cl)cc2C(F)(F)F)N=C(c2ccccc2)c2ccccc21)N[C@H]1CC(=O)OC1O (some centres not stated) | inactive | 10.3 µM | 19.3 µM | inactive | inactive | inactive | inactive |
| COc1ccc(NC(=O)OC[C@H]2N=C(c3ccccc3)c3ccccc3N(CC(=O)N[C@H]3CC(=O)OC3O)C2=O)cc1 (some centres not stated) | inactive | 8.79 µM | 14 µM | inactive | inactive | inactive | inactive |
| Cc1cc(Cl)ccc1NC(=O)OC[C@H]1N=C(c2ccccc2)c2ccccc2N(CC(=O)N[C@H]2CC(=O)OC2O)C1=O (some centres not stated) | inactive | 8.25 µM | 11.2 µM | inactive | inactive | inactive | inactive |
| O=C(CN1C(=O)[C@@H](COC(=O)Nc2ccccc2)N=C(c2ccccc2)c2ccccc21)N[C@H]1CC(=O)OC1O (some centres not stated) | inactive | 21.5 µM | 19.8 µM | inactive | inactive | inactive | inactive |
| O=C(CN1C(=O)[C@@H](COC(=O)Nc2ccc(F)cc2F)N=C(c2ccccc2)c2ccccc21)N[C@H]1CC(=O)OC1O (some centres not stated) | inactive | 13.5 µM | 14.7 µM | inactive | inactive | inactive | inactive |
| O=C(CN1C(=O)[C@@H](COC(=O)Nc2ccc(Cl)cc2)N=C(c2ccccc2)c2ccccc21)N[C@H]1CC(=O)OC1O (some centres not stated) | inactive | 15 µM | 9.53 µM | inactive | inactive | inactive | inactive |
| O=C(CN1C(=O)[C@@H](COC(=O)Nc2ccc(Cl)cc2C(F)(F)F)N=C(c2ccccc2)c2ccccc21)N[C@H]1CC(=O)OC1O (some centres not stated) | inactive | 8.68 µM | 25.9 µM | inactive | inactive | inactive | inactive |
